Source: ChEMBL document CHEMBL1128414, “Steroidal affinity labels of the estrogen receptor. 2. 17 alpha-[(Haloacetamido)alkyl]estradiols” (J Med Chem, 1995)
Calls of active or inactive are those of the source. The rule behind the calls is not given here.

Key:
[1] = molecular target: T1, Estrogen receptor (Ovis aries) (UniProt P49885+Q9TU15); test: (§1) Irreversible inhibition of [3H]estradiol binding to lamb uterine estrogen receptor; format: protein assay
Procedure, shortened: (§2)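 Lamb uterine cytosol (4 mg protein/mL, immature lamb uteri, 20 mM Tris-HCl) adjusted to pH 8.5 with NaOH, preincubated 4 h at 0 °C with 10 nM–10 µM compound or no steroid. Charcoal treatment for 30 min at 0 °C, then centrifugation. […] Specific binding is expressed as % of unexposed cytosol. IC50 is the concentration giving 50% irreversible inhibition; duplicates in two experiments.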

[2] = molecular target: T1, Estrogen receptor (Ovis aries); test: In vitro agonist/antagonist activity in estrogen regulated transcriptional activation assay; format: functional; conditions: filed as partial agonist
[3] = molecular target: Estrogen receptor (Ovis aries, UniProt P49885+Q9TU15); test: as §1; format: protein assay; procedure, shortened: as §2
[4] = molecular target: T1, Estrogen receptor (Ovis aries)
[5] = molecular target: T1, Estrogen receptor (Ovis aries); test: Relative efficiency(RE) in irreversible inhibition of lamb uterine estrogen receptor relative to iodoacetamide 23
[6] = molecular target: T1, Estrogen receptor (Ovis aries); test: In vitro agonist activity in estrogen regulated transcriptional activation assay; format: functional; conditions: filed as agonist
[7] = molecular target: T1, Estrogen receptor (Ovis aries); test: In vitro antagonist activity in estrogen regulated transcriptional activation assay; format: functional; conditions: filed as antagonist

Row | Compound | Covalent binding [1] | Hormonal activity [2] | IC50 [3] [nM] | RAC app [4] | RE [5] | Hormonal activity [6] | Hormonal activity [7]
1 | C[C@]12CC[C@@H]3c4ccc(O)cc4CC[C@H]3[C@@H]1CC[C@@]2(O)CCCNC(=O)CBr | Active | Partial agonist | 53 | 0.019 | 0.34 | – | –
2 | C[C@]12CC[C@@H]3c4ccc(O)cc4CC[C@H]3[C@@H]1CC[C@@]2(O)CCCNC(=O)CI | Active | Partial agonist | 18 | 0.0084 | 1 | – | –
3 | C[C@]12CC[C@@H]3c4ccc(O)cc4CC[C@H]3[C@@H]1CC[C@@]2(O)CCOS(C)(=O)=O | inactive | – | – | 0.15 | – | Agonist | –
4 | C[C@]12CC[C@@H]3c4ccc(O)cc4CCC3[C@@H]1CC[C@@]2(O)CNC(=O)CBr (single isomer, unassigned) | Active | – | 9700 | 0.0076 | 0.0019 | – | Antagonist
5 | C[C@]12CC[C@@H]3c4ccc(O)cc4CC[C@H]3[C@@H]1CC[C@@]2(O)CCNC(=O)CBr | Active | Partial agonist | 1600 | 0.017 | 0.011 | – | –
6 | CC(=O)NCCC[C@]1(O)CC[C@H]2[C@@H]3CCc4cc(O)ccc4[C@H]3CC[C@@]21C | inactive | Partial agonist | – | 0.0084 | – | – | –
